# Experimental data of several laboratories.
# Protocols differ between the studies behind these lines.
SMILES,organism,assay,system,conditions,endpoint,result
COc1cc2ncn(-c3cc(O[C@H](C)c4ccccc4Cl)c(C(N)=O)s3)c2cc1OC,Plasmodium berghei,"parasite growth, luciferase",human,liver stage,IC50,7000 nM
N=C(N)c1ccc(OCCCCCOc2ccc(C(=N)N)cc2)cc1,Trypanosoma brucei,parasite growth,,,EC50,1.24 nM
COC(=O)Cc1ccc(/C=C/c2nc3ccccc3c(=O)n2-c2cccc(C(=O)O)c2)cc1,Enterococcus faecium,"microbial growth, broth dilution",NCTC7171,,MIC,> 128 µg/mL
CCN(Cc1cnc2nc(N)nc(N)c2n1)c1ccc(C(=O)N2CCC(C(=O)OC)CC2)cc1,Trypanosoma brucei,"parasite growth, resazurin",,"10 µM, 72 h",inhibition,31%
CC(C)=Cc1cccc2c1C(=NNc1ccc(S(N)(=O)=O)cc1)C(=O)N2,Trypanosoma brucei,parasite growth,,,EC50,31.6 nM
CCCCCCCCCC(=O)N[C@@H](Cc1c[nH]c2ccccc12)C(=O)N[C@H](CC(N)=O)C(=O)N[C@@H](CC(=O)O)C(=O)N[C@@H]1C(=O)NCC(=O)N[C@@H](CCCN)C(=O)N[C@@H](CC(=O)O)C(=O)N[C@H](C)C(=O)N[C@@H](CC(=O)O)C(=O)NCC(=O)N[C@H](CO)C(=O)N[C@@H]([C@H](C)CC(=O)O)C(=O)N[C@@H](CC(=O)c2ccccc2N)C(=O)O[C@@H]1C,Enterococcus faecium,"microbial growth, broth dilution",,24 h,MIC,2 µg/mL
[O-][S+]1CCN(Cc2ccc(-c3ccc4ncnc(Nc5ccc(OCc6cccc(F)c6)c(Cl)c5)c4c3)o2)CC1,Trypanosoma brucei,parasite growth,,,EC50,2000 nM
Cl.NCCCc1ccc(Oc2ccc(-c3noc(-c4ccc(O)cc4)n3)cc2)cc1,Enterococcus faecium,"microbial growth, broth dilution",,24 h,MIC,2 µg/mL
C[C@@H]1[C@H](O)[C@@H](C)/C=C/C=C/C=C/C=C/C=C/C=C/C=C/[C@H](O[C@@H]2O[C@H](C)[C@@H](O)[C@H](N)[C@@H]2O)C[C@@H]2O[C@](O)(C[C@@H](O)C[C@@H](O)[C@H](O)CC[C@@H](O)C[C@@H](O)CC(=O)O[C@H]1C)C[C@H](O)[C@H]2C(=O)O,Candida albicans,microbial killing,ATCC90028,,MFC,1.25 µg/mL
CC(=O)Oc1ccc(-n2c(/C=C/c3ccc([N+](=O)[O-])cc3)nc3ccccc3c2=O)cc1,Enterococcus faecium,"microbial growth, broth dilution",NCTC7171,,MIC,32 µg/mL
Nc1nonc1-c1nc2cnccc2n1C1CCCCC1,Trypanosoma brucei,parasite growth,,,EC50,1260 nM
COc1ccc(-c2nn3ncccc3c2-c2ccnc(Nc3ccc4c(c3)OCCO4)n2)cc1,Plasmodium berghei,"parasite growth, luciferase",human,liver stage,IC50,3500 nM
C#CCCCCCCCCCCCC(O)CC(O)CO (stereo not drawn),Mycobacterium intracellulare,"microbial growth, resazurin",ATCC23068,,IC50,> 200 µg/mL
O=C(O)Cc1cccc(Oc2ccc(-c3noc(-c4ccc(O)cc4)n3)cc2)c1,Enterococcus faecium,"microbial growth, broth dilution",,24 h,MIC,> 32 µg/mL
COc1ncccc1CNc1cccc(-n2c(/C=C/c3ccc(C#N)cc3)nc3ccccc3c2=O)c1,Enterococcus faecium,"microbial growth, broth dilution",NCTC7171,,MIC,> 128 µg/mL
CC1=C(C(=O)Nc2ccc3[nH]ncc3c2)C(c2ccc(Cl)c(Cl)c2)CC(=O)N1 (stereo not drawn),Trypanosoma brucei,parasite growth,,,EC50,25100 nM
CS(=O)(=O)Nc1cccc(-n2c(/C=C/c3ccc(F)cc3)nc3ccccc3c2=O)c1,Enterococcus faecium,"microbial growth, broth dilution",NCTC7171,,MIC,> 128 µg/mL
Nc1ncc(-c2cccc(S(N)(=O)=O)c2)c2scc(-c3ccc(F)c(Cl)c3)c12,Trypanosoma brucei,parasite growth,,,EC50,10000 nM
